An excerpt weighted towards active compounds, which were near 1.4% of everything screened.
PKA-R1A act: PKA-R1A complex activation; P00514+P68181; 340,000 tested, 0.083% active; activation, % at 11.4 µM; PKA-R1A dissociation, Cy5-IP20 fluorescence polarization; scaled: DMSO 0%, 113 µM cGMP 100%;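 active means percent activation above the mean of all tested compounds plus 3 SD, cut at about 19% in these data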;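 further: higher means more PKAc released from R1A so a rise in polarization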
SR-BI DiI inh: blocks mouse SR-BI lipid uptake from DiI-HDL; 320,000 tested, 0.96% active; Q61009; inhibition, % at 12.5 µM; ldlA[mSR-BI] CHO cells, DiI-HDL uptake fluorescence, 3 h;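 active means mean replicate inhibition of at least 70% and a set share of replicates each scoring 70 or more; inconclusive means meets just one of the two criteria; inactive means fails both criteria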;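 further: 0% = median of neutral control wells and 100% = median of positive control wells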
Target sequence (Q61009 whole entry, looked up): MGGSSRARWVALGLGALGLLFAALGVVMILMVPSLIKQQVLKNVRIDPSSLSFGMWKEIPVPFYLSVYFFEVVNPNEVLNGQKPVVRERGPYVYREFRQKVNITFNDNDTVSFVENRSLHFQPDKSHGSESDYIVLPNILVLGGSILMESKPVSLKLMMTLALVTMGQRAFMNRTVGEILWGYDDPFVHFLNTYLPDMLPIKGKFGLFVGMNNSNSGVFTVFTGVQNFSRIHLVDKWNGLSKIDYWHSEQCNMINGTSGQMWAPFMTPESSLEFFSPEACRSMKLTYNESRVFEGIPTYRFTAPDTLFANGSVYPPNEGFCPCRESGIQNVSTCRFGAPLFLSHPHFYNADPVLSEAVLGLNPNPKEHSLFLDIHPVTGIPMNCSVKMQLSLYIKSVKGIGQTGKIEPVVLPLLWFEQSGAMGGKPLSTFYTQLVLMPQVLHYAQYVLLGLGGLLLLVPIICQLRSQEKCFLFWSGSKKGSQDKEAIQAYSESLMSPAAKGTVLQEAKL
PKA-R2B act: PKA-R2B complex activation; 340,000 tested, 0.079% active; PKA-R2B holoenzyme dissociation, Cy5-IP20 fluorescence polarization; R2B truncated from residue 108, S112A mutant; 0% DMSO only, 100% 113 µM cGMP; P22694+P31323; activation, % at 11.4 µM;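 active means activation above a cutoff set at the mean over all compounds plus 3 SD, cut at about 18% in these data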;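 further: higher means more holoenzyme dissociation and a rise in polarization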
SR-BI DiI-HDL act: SR-BI HDL lipid transfer activation; activation, % at 12.5 µM; CHO ldlA[mSR-BI] cells, DiI-HDL uptake fluorescence, 3 h; 100 = double the neutral-control signal; AID 504775; 320,000 tested, 0.096% active;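 active means mean replicate activation of at least 60% and every replicate at or above 60%; inconclusive means mean or all-replicate condition met, but not both; inactive means mean below 60% and not all replicates reaching 60%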;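 further: 0% = median plate neutral-control signal and 100% = twice that signal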
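System: LDL receptor-deficient CHO ldlA cells overexpressing murine SR-BI | Timing: 3 h uptake period with compound, 37 °C | Medium: HEPES-buffered (25 mM, pH 7.4) F12 plus 0.5% BSA | Dosing: Single-point compound dose | Signal: Bottom-read fluorescence, 550/595 nm | Read-out: Retained DiI signal reflecting DiI-HDL uptake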
Vif inh: HIV Vif inhibition; inhibition, % at 7.49 µM; HEK293T cells, Vif self-association by quenched fluorescence, imaging, 24 h; 340,000 tested, 0.35% active; in the data active means inhibition above about 50%, passing the limit was not always enough; inconclusive means no clear call, values can overlap the other calls; inactive means below about 31%
An asterisk follows results filed as active; ? = inconclusive; / = not tested or not shown; + = active, no number.

SMILES	PKA-R1A act	SR-BI DiI inh	PKA-R2B act	SR-BI DiI-HDL act	Vif inh
CCc1cc(SC#N)cc(CC)c1NC(=O)CCl	-11	45	3	-45	-2
COc1cc(Cl)c(C)cc1NC(=O)CSc1cc(Cl)ccc1Cl	-8	82*	-2	-82	-6
O=C(NC(=S)NNC(=O)c1ccccc1O)c1ccccc1	0	100*	4	-100	-4
O/C(=C\c1nc2ccccc2nc1/C=C(\O)c1ccccc1)c1ccccc1	-17	66	0	-66	5
Cc1ccccc1OCCC(=O)Nc1ccccc1C(=O)N1CCCCC1	-3	3	4	-3	-5
CCOc1cc(/C=C/c2ccc3cccc([N+](=O)[O-])c3n2)ccc1O	1	81*	-19	-81	4
Cc1nnc(SCC(=O)N(Cc2ccccc2)C(C)(C)C)[nH]c1=O	4	-67	-11	?	14
FC(F)(Cl)c1nnc2ccc(Sc3ccccn3)nn12	-14	-1	-1	1	4
CCOC(=O)C1=NNC(C(=O)c2ccccc2)C1c1ccc(C)cc1 (centres undefined)	2	-1	-4	1	-11
Cc1nnc2ccc(-c3cccc(NS(=O)(=O)c4ccccc4[N+](=O)[O-])c3)nn12	0	45	3	-45	?
COc1ccc(CC(=O)Nc2ccc(-c3cn4ccc(C)cc4n3)cc2)cc1	-3	83*	-6	-83	-17
Cc1ccc(Nc2nc(N)nc(CSc3nnc(-c4ccncc4)o3)n2)cc1	7	17	-11	-17	83*
COc1cccc(C2=NN(C(=O)C3CC3)C(O)(C(F)(F)F)C2)c1 (centres undefined)	3	/	4	/	0
O=C(O)CCCCn1c(SCc2ccccc2Cl)nc2ccsc2c1=O	1	-14	-15	14	59*
CCCC(C)C(=O)Nc1nc(C)c(-c2csc(Nc3ccc(Cl)cc3)n2)s1 (centres undefined)	-11	85*	-7	-85	-3
Cc1ccccc1NS(=O)(=O)c1cc(C(=O)Nc2cccc([N+](=O)[O-])c2)ccc1C	-1	72*	-7	-72	0
Cc1c(NC(=O)C(C)OC(=O)c2sc3ccccc3c2Cl)c(=O)n(-c2ccccc2)n1C (centres undefined)	5	23	-2	-23	108*
COc1cc2sc3ccc(-c4ccc(CN5CCOCC5)cc4)cc3c(=O)c2cc1OC	-1	71*	-1	-71	-25
O=C(NC(=S)NNC(=O)c1ccccc1O)c1ccc([N+](=O)[O-])cc1	-16	106*	7	-106	-2
COc1cc(NC(=S)NC(=O)c2c(OC)cccc2OC)ccc1NC(=O)c1cccs1	-3	74*	0	-74	/
Cc1ccc(/C=N/Nc2cc(C)nc(N3CCOCC3)n2)cc1	-6	0	-8	0	-8
CN(C)c1ccc(CNc2nc3cc(-c4ccc(F)cc4)sc3c(=O)n2C)cc1	/	/	/	/	-6
O=C(NNC(=S)NC(=O)c1ccccc1[N+](=O)[O-])c1ccccc1O	/	84*	/	-84	3
COc1ccc(NC(=O)c2cc(C3CC3)nc3c2cnn3C(C)C)cc1OC	-2	74*	-7	-74	-2
N#CC1C=Cc2c(ccc3ccccc23)N1C(=O)c1ccccc1 (centres undefined)	-2	34	4	-34	9
SMILES	PKA-R1A act	SR-BI DiI inh	PKA-R2B act	SR-BI DiI-HDL act	Vif inh
CC(NC(=O)CCNS(=O)(=O)c1ccc2c(c1)oc(=O)n2C)c1ccccc1 (centres undefined)	-6	2	4	-2	-6
CCN(CC)C(=O)N1CCN(C(=O)N2CCOCC2)CC1	-2	-2	-3	2	-3
O=C(Nc1nc(-c2ccc(F)cc2)cs1)c1cccc(N2C(=O)CCC2=O)c1	-3	81*	-12	-81	-2
NS(=O)(=O)c1ccc(CCNC(=O)c2cc3ccccc3s2)cc1	-10	/	-1	/	15
CCNC(=O)C1CCCN(C(=O)C(c2ccccc2)c2ccccc2)CC1 (centres undefined)	/	/	/	/	0
NCc1csc(Nc2ncccn2)n1	/	/	/	/	-9
Cc1nc(NC(=O)c2ccccc2)sc1-c1csc(NCCc2ccccc2)n1	-3	76*	-5	-76	-7
Cc1ccc(C(=O)NC(=S)NNC(=O)c2ccccc2O)cc1	0	112*	-13	-112	-21
CCc1nnc(SCC(=O)Nc2ccccc2Cl)nc1CC	-5	-3	-13	3	2

Bioassay records from PubChem.
